We go through 24 compounds from PubChem BioAssay.

Assay [1] in a line: S. cerevisiae growth inhibition in permissive medium (OD615), pilot counter-assay for S. cerevisiae lifespan shortening project, permissive growth control (AID 705;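 active = growth inhibition above 25% in both replicates, a cutoff set 3 SD above the mean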). The following applies: OD615, 24 h, at 10 µM, stronger effect = higher value. The method in brief: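 System: Engineered DeaD yeast | Buffer or medium: SC raffinose/galactose permissive medium | Doses: 10 µM single dose, 0.25% DMSO | Times: 24 h exposure, 30 °C | Measured by: OD615 turbidity read | Read-out: Yeast growth inhibition indicated by reduced 24 h OD615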

Assay [2] in a line: S. cerevisiae growth inhibition in restrictive medium, OD615, pilot screen, restrictive growth control, yeast lifespan reduction project (AID 706;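 active = growth inhibition above a set limit, 3 SD over mean compound inhibition, in both replicates, cut at about 43% in these data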;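 note: modified DeaD lifespan yeast strain shifted to restrictive glucose medium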). Conditions: OD615, 48 h, at 10 µM, stronger effect = higher value. Summed up:
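Assay system: engineered S. cerevisiae DeaD strain; Buffer or medium: CSMM-D glucose medium; Dosing: 10 µM compound, 0.25% DMSO; Times: cell pre-growth 4 h, compound exposure 48 h, 30 °C; Detection: absorbance (optical density) measured at 615 nm.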

Assay [3] can be described thus: doxorubicin toxicity protection in MRP-1 cells – H69AR cells, CellTiter-Glo, duplicate, MRP-1 activator project, pilot screen (AID 807).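 Note: compound pretreatment 18-22 h then 72 h combined with doxorubicin; 0% = doxorubicin alone and 100% = vehicle without doxorubicin.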 The following applies: H69AR viability with doxorubicin, CellTiter-Glo luminescence; at 10 µM; stronger effect = higher value. (In general: In ATP-based viability assays light output follows the ATP content of the culture.)
Assay [4] is described as follows: viability of HCT116 without oncogenic beta-catenin – human colon tumor cells, pilot screen (AID 823;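 active = cell viability at or below a set limit in both duplicate runs, the limit being the all-compound median minus 4 SD, cut at about 23% in these data, passing the limit was not always enough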;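 note: 0% = wells killed by 20 µM Hyamine and 100% = untreated DMSO cell wells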). Conditions: HCT116 beta-catenin knockout viability, CellTiter-Glo, 60 h; at 10 µM; stronger effect = lower value.
Assay [5] can be described thus: viability of PTEN-null HCT116 cells – cell-based, HCT116 clonal line, CellTiter-Glo, pilot screen (AID 824;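 active = viability at or below 27.92% in each of two runs, the all-compound median minus 4 SD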;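 note: 0% = 20 µM Hyamine control and 100% = vehicle cell control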). Conditions: HCT116 PTEN-deleted viability, 60 h, at 10 µM, stronger effect = lower value.
Assay [6] can be described thus: RAM pathway blockade in budding yeast – dse1pr::URA3 reporter, 5-FOA selection, pilot screen (AID 869;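 active = inhibition over a set limit, the all-compound mean plus 3 SD, in both replicate runs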;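 note: 0% = DMSO wells with no growth and 100% = 10 µM 1-NA-PP1 with full growth; RAM network block rescues cells from 5-FOA so hits raise OD615 growth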). The following applies: S. cerevisiae dse1pr::URA3 5-FOA growth, OD615, 2 d; at 10 µM; stronger effect = higher value; strain carries analog-sensitive mutant Cbk1 kinase.
A short description of assay [7]: RAM signaling pathway blockade in yeast – S. cerevisiae, Pdr1DBD-CYC8 efflux-inhibited sensitized strain, primary screen (AID 1298;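 active = RAM network inhibition above 8.4% in each of two replicates, 3 SD over the compound average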;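 note: 0% = DMSO untreated cells without growth and 100% = 10 µM 1-NA-PP1 full growth; higher means more yeast growth rescued from 5-FOA killing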). Conditions: S. cerevisiae cbk1-as DSE1-URA3 strain, 5-FOA growth OD615, 2 d; at 50 µM; stronger effect = higher value.

A number with no mark means an inactive call. Records with an inconclusive call do not appear. Activity calls are given as the source filed them.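 Rule for the calls, unless noted: active = viability increase at or above a cutoff of the median across tested compounds plus 3 SD (cut at about 8.5% in these data, passing the limit was not always enough); inconclusive = some gains above the cutoff, reason not given; inactive = the rest.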

Regarding `CCOCCCNC(=O)C(NC(=O)CC1NC(=O)NC1=O)c1ccc(Cl)cc1` (stereo not drawn), the figures for the growth inhibition in assay [1] and in assay [2] were -4.46% and 1.68%, respectively. For the same compound, the viability increase in assay [3] was 0.89%. Further, the viability (usually a read-out of living cells in per cent, often relative to untreated cells) in assay [4] was 107%; in assay [5], 96.1%. Moreover, the inhibition (commonly the change of the read-out against control, counted positive when it falls) in assay [6] was 2.61%. Also, the RAM network inhibition in assay [7] is 1.81%.

In the case of `COc1ccc(-c2nc(CS(=O)CC(=O)NCCC3=CCCCC3)c(C)o2)cc1` (stereo not drawn), the growth inhibition in assay [1] is 0.225%; in assay [2], 9.63%. Also, in assay [3], the viability increase is -4.36%. Besides, the viability in assay [4] was 77.1%; in assay [5], 79.6%. For the same compound, the inhibition in assay [6] was 0.475%. In addition, the RAM network inhibition in assay [7] was 3.02%.

For `Cn1cc(SCC(=O)NCc2ccc3c(c2)OCO3)c2ccccc21`, the growth inhibition in assay [1] was 4.09%; in assay [2] it was -1.53%. Further, the viability increase in assay [3] was -4.24%. The viability in assay [4] was 98.3%; in assay [5], 95.1%. Besides, in assay [6], the inhibition was 1.17%. Also, the RAM network inhibition in assay [7] was 4.4%.

With `CCN1CCN(CCNC(=O)CS(=O)(=O)Cc2nc(-c3ccc(C)cc3)oc2C)CC1`, the growth inhibition in assay [1] was -13.7%; in assay [2], -28.7%. For the same compound, in assay [3], the viability increase was 0.44%. For the same compound, the viability was 87.2% in assay [4] and 93.7% in assay [5]. Further, the inhibition in assay [6] is 0.22%. In addition, the RAM network inhibition in assay [7] is 3.16%.

Consider `CCN1C(=O)c2ccccc2S(=O)c2ccc(C(=O)N3CCN(C(=O)c4ccco4)CC3)cc21` (stereo not drawn), for which the growth inhibition in assay [1] was -1.51%; in assay [2] it was 7.19%. The viability increase in assay [3] was -2.16%. In addition, the viability in assay [4] is 101%; in assay [5] it was 92.5%. Besides, in assay [6], the inhibition was 1.33%. Also, the RAM network inhibition in assay [7] was 7.96%.

In the case of `CCOC(=O)N1CCC(c2cc(=O)n3[nH]c(-c4ccccc4)cc3n2)CC1`, the growth inhibition in assay [1] is 2.9%; in assay [2], -2.34%. Moreover, in assay [3], the viability increase is -1.16%. Besides, the viability in assay [4] was 102%; in assay [5], 95.3%. Moreover, in assay [6], the inhibition was 3.11%. The RAM network inhibition in assay [7] is 9.15%.

With `COc1cc(CO)cc(Br)c1OCC(=O)O`, the growth inhibition in assay [1] was -2.25%; in assay [2] it was -3.28%. The viability increase in assay [3] was -1.45%. The viability in assay [4] was 102%; in assay [5], 92.5%. Moreover, the inhibition in assay [6] is 0.03%. Moreover, the RAM network inhibition in assay [7] was -1.46%.

On to `COc1ccccc1Cc1nc(-c2ccc(Br)o2)no1`, for which the figures for the growth inhibition in assay [1] and in assay [2] were -0.335% and 6.17%, respectively. In addition, the viability increase in assay [3] is -3.52%. The viability in assay [4] was 97.4%; in assay [5], 85.8%. For the same compound, in assay [6], the inhibition was 2.08%. In addition, the RAM network inhibition in assay [7] is 5.63%.

For `O=C(c1cc(-c2ccc(Cl)c(Cl)c2)on1)N1CCCC1`, the figures for the growth inhibition in assay [1] and in assay [2] were -5.55% and 0.315%, respectively. Moreover, the viability increase in assay [3] is 4.2%. Further, the viability in assay [4] is 111%; in assay [5], 102%. In addition, in assay [6], the inhibition was 1.99%. For the same compound, the RAM network inhibition in assay [7] was 1.27%.

`O=C(NC1CCCCC1)C1CC(=O)N(c2ccc(Cl)cc2)C1` (stereo not drawn): the values for the growth inhibition in assay [1] and in assay [2] were -4.29% and 1.57%, respectively. Besides, the viability increase in assay [3] was -0.58%. In addition, the figures for the viability in assay [4] and in assay [5] were 95.5% and 90.4%, respectively. Moreover, the inhibition in assay [6] was 1.29%. Moreover, in assay [7], the RAM network inhibition was 2.04%.

As for `NS(=O)(=O)c1ccc(CNC(=O)NC2(c3ccccc3)CC2)cc1`, the growth inhibition in assay [1] was -14.6%; in assay [2], -6.6%. Further, the viability increase in assay [3] is -2.9%. The viability in assay [4] is 102%; in assay [5], 87.2%. Besides, the inhibition in assay [6] was 1.08%. For the same compound, the RAM network inhibition in assay [7] was 3.05%.

Consider `CCCCOc1ccc(C2(C)CC(=O)NC2=O)cc1` (stereo not drawn), for which the growth inhibition is 19.7% in assay [1] and 10.9% in assay [2]. Also, the viability increase in assay [3] is -1.56%. Also, the results for the viability in assay [4] and in assay [5] were 95.3% and 91.8%, respectively. In assay [6], the inhibition was 0.425%. Further, the RAM network inhibition in assay [7] was -1.18%.

Turning to `COc1ccc(NC(=O)c2ccc(CN3CCN(c4ccccc4)CC3)cc2)cc1`, the growth inhibition in assay [1] was -7.38%; in assay [2] it was -9.14%. Further, the viability increase in assay [3] is -0.09%. For the same compound, the viability is 67.4% in assay [4] and 73.1% in assay [5]. Further, the inhibition in assay [6] was 2.54%. In addition, the RAM network inhibition in assay [7] is 9.97%.

`COc1cccc(C(=O)Nc2ccc3nc(N4CCN(c5ncccn5)CC4)cc(C)c3c2)c1OC`: the growth inhibition in assay [1] is 12%; in assay [2], -8.24%. Also, the viability increase in assay [3] was -5.36%. Further, the viability in assay [4] is 9.73% (active); in assay [5], 12.8% (active). In addition, the inhibition in assay [6] was 0.73%. Besides, in assay [7], the RAM network inhibition is 4.05%.

Turning to `CN(C)c1ccc(C(=O)Nc2nc3c(s2)CCCC3)cc1`, the growth inhibition in assay [1] was 9.25%; in assay [2] it was -3.03%. In assay [3], the viability increase was -0.42%. Besides, the viability in assay [4] is 69.7%; in assay [5], 72.4%. The inhibition in assay [6] was 0.905%. In assay [7], the RAM network inhibition was 1.19%.

For `O=C(O)c1ccc(NS(=O)(=O)c2ccc3c(c2)OCCO3)cc1`, the growth inhibition in assay [1] was 4.96%; in assay [2] it was -3.53%. The viability increase in assay [3] was 0.04%. Also, the results for the viability in assay [4] and in assay [5] were 107% and 108%, respectively. The inhibition in assay [6] was 0.975%. Further, in assay [7], the RAM network inhibition was 1.55%.

On to `O=C(Cn1ncc2c1-c1ccccc1OC2)Nc1nc2ccccc2s1`, for which the growth inhibition was -6.12% in assay [1] and 18.7% in assay [2]. The viability increase in assay [3] is -6.71%. The viability was 93.9% in assay [4] and 84.5% in assay [5]. In addition, the inhibition in assay [6] is 0.785%. Besides, in assay [7], the RAM network inhibition is -2.15%.

On to `CCCc1nnc(NC(=O)CC(=O)OCC)s1`, for which the growth inhibition in assay [1] was 6.47%; in assay [2], -8.03%. Further, the viability increase in assay [3] was -1.07%. Further, the viability is 97% in assay [4] and 93.1% in assay [5]. Also, the inhibition in assay [6] is 0.96%. Besides, the RAM network inhibition in assay [7] is -0.11%.

For the compound `CCCc1cc(C(=O)NC2CCCC2)no1`, the results for the growth inhibition in assay [1] and in assay [2] were -11.7% and -2.35%, respectively. Moreover, the viability increase in assay [3] is 0.7%. For the same compound, the viability in assay [4] is 103%; in assay [5], 98.1%. The inhibition in assay [6] was 0.365%. Also, the RAM network inhibition in assay [7] is 3.3%.

Regarding `O=C(NC1CCCC1)C(c1ccc(Cl)cc1)N1CCOCC1` (stereo not drawn), the growth inhibition in assay [1] is -10.9%; in assay [2], -6.79%. Further, the viability increase in assay [3] is 1.37%. In addition, the figures for the viability in assay [4] and in assay [5] were 98.8% and 93%, respectively. Besides, the inhibition in assay [6] is 1.98%. Also, in assay [7], the RAM network inhibition was 2.55%.

For the compound `N#Cc1nc(-c2ccccc2F)oc1NCc1ccccc1`, the growth inhibition in assay [1] is -4.66%; in assay [2], 11.3%. The viability increase in assay [3] was 1.59%. In addition, the viability is 107% in assay [4] and 90.5% in assay [5]. Moreover, the inhibition in assay [6] is 1.98%. Moreover, in assay [7], the RAM network inhibition was 3.96%.

Regarding `O=C(O)c1c(F)c(F)c(F)c(F)c1-c1ccc(Cl)cc1`, the growth inhibition in assay [1] is -20%; in assay [2], -19.6%. In assay [3], the viability increase is -1.76%. In addition, the viability in assay [4] and in assay [5] was 98.9% each time. In assay [6], the inhibition is -0.105%. The RAM network inhibition in assay [7] is 5.79%.

For the compound `CCOC(=O)C(C(=O)OCC)=C1OC(=O)c2ccccc21`, the growth inhibition in assay [1] was -11.1%; in assay [2], -7.16%. The viability increase in assay [3] was 0.39%. The viability in assay [4] is 98.6%; in assay [5], 96.4%. In addition, in assay [6], the inhibition is 2.19%. Also, the RAM network inhibition in assay [7] is 2.35%.

For the compound `O=C1c2ccccc2C(Nc2cccnc2)N1Cc1ccc2c(c1)OCO2` (stereo not drawn), the growth inhibition in assay [1] is 7.46%; in assay [2], 3.33%. Besides, the viability increase in assay [3] is -2.21%. Besides, the viability in assay [4] was 94.1%; in assay [5], 104%. Also, the inhibition in assay [6] was 0.205%. For the same compound, in assay [7], the RAM network inhibition is 1.74%.
